Assay results reported in ChEMBL document CHEMBL1122909, “Psoralenamines. 3. Synthesis, pharmacological behavior, and DNA binding of 5-(aminomethyl)-8-methoxy-, 5-[[(3-aminopropyl)oxy]methyl]-, and 8-[(3-aminopropyl)oxy]psoralen derivatives” (1985).

Columns and labels:
Nucleic Acid = experiment: Evaluated for photo-cross-linking of DNA; format: functional
In short: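 Sonicated calf thymus DNA (200 µg) plus psoralen 0.1–100 µg/mL in 10 mM Tris-HCl, 1 mM EDTA, pH 7.0. Irradiated 30 min (~365 nm, 24 kJ/m2), heated 100 °C 5 min, ice-cooled. Double- vs single-stranded DNA resolved on hydroxylapatite with 50–500 mM phosphate gradient. The concentration giving 50% cross-linked DNA is expressed relative to 8-MOP.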

Mus musculus = experiment: Evaluated in vivo for its photosensitization activity, against increase in skin thickness relative to that of 8-MOP.; format: functional; parameters: unit: % of 8-MOP
In short: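 Female hairless Hr/Hr mice, 4–6 weeks, 5–28 per group. Compound given ip at 0.6, 6 or 60 mg/kg (reported at 6 mg/kg). UVA from four TL20W/09 tubes after 5 min–2 h, 4 J cm-1 as printed. Skin-fold thickness measured by caliper 24 h post-irradiation, expressed relative to 8-MOP (=100%).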

NHIK3025 [1] = experiment: Evaluated for DNA. photo-cross-linking in cell line NHIK 3025 cross-linking affinity measured by alkaline elution technique.; format: functional, Homo sapiens
In short: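 NHIK 3025 cells (~10^6) labelled 16 h with [3H]thymidine (1 µCi/mL). Psoralen in PBS at 1–90 µg/mL, 10-min equilibration, then irradiation 0.8 J/cm2 at ~365 nm. Cells trypsinized and lysed on 2-µm filter (0.2% Sarcosyl, 2 M NaCl, 40 mM EDTA, pH 10), then eluted at pH 12.2. Relative efficiency vs 8-MOP is read from concentrations giving similar elution retardation.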

NHIK3025 [2] = experiment: Evaluated in vitro for phototoxic effect on human cell line NHIK 3025, assay performed using threefold dilution and result reported by one dilution step.; format: functional
Tetrahymena thermophila [3] = experiment: Evaluated for DNA photo-cross-linking in Tetrahymena thermophila and relative cross-linking affinity measured by the alkaline elution technique.; format: functional
In short: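 Tetrahymena thermophila ~2×10^5 cells prelabelled with [3H]thymidine; phototreated with psoralen in 10 mM Tris-HCl pH 7.4 at ~365 nm. Interstrand cross-links are measured by alkaline elution: cells lysed on 2-µm filter (0.2% Sarcosyl, 2 M NaCl, 40 mM EDTA, pH 10), eluted at pH 12.2. Efficiency relative to 8-MOP is taken from concentrations giving similar elution retardation.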

Tetrahymena thermophila [4] = experiment: Evaluated in vitro for phototoxic effect on ciliate Tetrahymena thermophila cells; format: functional

Row | Compound | Photo-cross-linking of DNA (Nucleic Acid) | Photosensitization (Mus musculus) | DNA crosslinking (NHIK3025 [1]) | Phototoxic effect (NHIK3025 [2]) | DNA photo-crosslinking (Tetrahymena thermophila [3]) | Phototoxic effect (Tetrahymena thermophila [4])
1 | CN1CC[N+](C)(CCCOc2c3occc3cc3ccc(=O)oc23)CC1.[Br-] | 2.5 | 463 | 7 | 10 | 2 | 10
2 | COc1c2occc2cc2ccc(=O)oc12 [METHOXSALEN] | 1 | 100 | 100 | 100 | 100 | 100
3 | COc1c2occc2c(CN2CCCCC2)c2ccc(=O)oc12.Cl | 0.3 | 238 | 19 | 3 | 8 | 
4 | COc1c2occc2c(C[N+](C)(C)C)c2ccc(=O)oc12.[Cl-] | 0.1 | 140 | 3 | 1 | 2 | 0.3
5 | COc1c2occc2c(CN2CCN(C)CC2)c2ccc(=O)oc12.Cl | 0.2 | 325 | 9 | 5 |  | 10
6 | COc1c2occc2c(CN(CCO)CCO)c2ccc(=O)oc12.Cl | 0.2 | 339 | 1 | 3 | 3 | 0.3
7 | O=c1ccc2cc3ccoc3c(OCCO)c2o1 | 1 |  |  |  |  | 
8 | COCc1c2ccoc2c(OC)c2oc(=O)ccc12 | 0.04 |  |  |  |  | 
9 | COc1c2occc2c(CN)c2ccc(=O)oc12.Cl | 2.1 | 172 | 8 | 1 | 3 | 5
10 | COc1c2occc2c(COCCC[N+](C)(C)C)c2ccc(=O)oc12.[Br-] | 0.1 |  | 1 | 3 | 4 | <0.3
11 | COc1c2occc2c(CN(C)CCO)c2ccc(=O)oc12.Cl | 0.5 | 306 | 15 | 2 |  | 3
12 | Br.CCN(CC)CCCOc1c2occc2cc2ccc(=O)oc12 | 1.8 | 357 | 190 | 100 | 170 | 150
13 | COc1c2occc2c(COCCCO)c2ccc(=O)oc12 | < 0.07 |  |  |  |  | 
14 | COc1c2occc2c(CO)c2ccc(=O)oc12 | 0.07 |  |  |  |  | 
15 | COc1c2occc2c(CN2CCOCC2)c2ccc(=O)oc12.Cl | 0.1 | 154 | <1 | 0.3 | 6 | 0.3
16 | CC[N+](CC)(CC)Cc1c2ccoc2c(OC)c2oc(=O)ccc12.[Cl-] | 0.05 | 133 | 8 | 3 | 14 | 5
17 | COc1c2occc2c(CN(C)C)c2ccc(=O)oc12.Cl | 0.6 | 194 | 24 | 7 | 14 | 15
18 | C[N+](C)(C)CCCOc1c2occc2cc2ccc(=O)oc12.[Br-] | 1.1 | 477 | 3 | 15 | 5 | 3
19 | COc1c2occc2c(CN(C(C)C)C(C)C)c2ccc(=O)oc12.Cl | 0.15 | 87 | 12 | 2 |  | 10
